The record followed here is ChEMBL document CHEMBL1122482, “Optical resolution, absolute configuration, and activity of the enantiomers of proxyphylline” (J Med Chem, 1983).

Structures are written as SMILES.

A short description of test [1]: Inhibition of human lung high-affinity cAMP phosphodiesterases (0.5-2 uM/L). The essentials: (§1)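 Enzyme source was lung cytosol from homogenized unaffected tissue of a patient undergoing total pulmectomy for pulmonary carcinoma. Phosphodiesterase activity was measured essentially by the Thompson and Appleman method. Substrates were cAMP or cGMP at 0.5–2 μmol/L for the high-affinity form and 10–50 μmol/L for the low-affinity form. Inhibitor was added at 0.25–1.0 mmol/L. K_I came from Dixon plots of initial rates.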

The target in test [2] is cGMP-dependent 3',5'-cyclic phosphodiesterase (Homo sapiens, UniProt O00408). The experiment in a line: Inhibition of human lung low-affinity cGMP phosphodiesterases (10-50 uM/L). The procedure, abridged: as §1
For test [3], the target named is cGMP-specific 3',5'-cyclic phosphodiesterase (Homo sapiens, UniProt O76074). The experiment in a line: Inhibition of human lung high-affinity cGMP phosphodiesterases (0.5-2 uM/L). The procedure, abridged: as §1

cGMP-dependent 3',5'-cyclic phosphodiesterase, sequence (O00408 whole entry): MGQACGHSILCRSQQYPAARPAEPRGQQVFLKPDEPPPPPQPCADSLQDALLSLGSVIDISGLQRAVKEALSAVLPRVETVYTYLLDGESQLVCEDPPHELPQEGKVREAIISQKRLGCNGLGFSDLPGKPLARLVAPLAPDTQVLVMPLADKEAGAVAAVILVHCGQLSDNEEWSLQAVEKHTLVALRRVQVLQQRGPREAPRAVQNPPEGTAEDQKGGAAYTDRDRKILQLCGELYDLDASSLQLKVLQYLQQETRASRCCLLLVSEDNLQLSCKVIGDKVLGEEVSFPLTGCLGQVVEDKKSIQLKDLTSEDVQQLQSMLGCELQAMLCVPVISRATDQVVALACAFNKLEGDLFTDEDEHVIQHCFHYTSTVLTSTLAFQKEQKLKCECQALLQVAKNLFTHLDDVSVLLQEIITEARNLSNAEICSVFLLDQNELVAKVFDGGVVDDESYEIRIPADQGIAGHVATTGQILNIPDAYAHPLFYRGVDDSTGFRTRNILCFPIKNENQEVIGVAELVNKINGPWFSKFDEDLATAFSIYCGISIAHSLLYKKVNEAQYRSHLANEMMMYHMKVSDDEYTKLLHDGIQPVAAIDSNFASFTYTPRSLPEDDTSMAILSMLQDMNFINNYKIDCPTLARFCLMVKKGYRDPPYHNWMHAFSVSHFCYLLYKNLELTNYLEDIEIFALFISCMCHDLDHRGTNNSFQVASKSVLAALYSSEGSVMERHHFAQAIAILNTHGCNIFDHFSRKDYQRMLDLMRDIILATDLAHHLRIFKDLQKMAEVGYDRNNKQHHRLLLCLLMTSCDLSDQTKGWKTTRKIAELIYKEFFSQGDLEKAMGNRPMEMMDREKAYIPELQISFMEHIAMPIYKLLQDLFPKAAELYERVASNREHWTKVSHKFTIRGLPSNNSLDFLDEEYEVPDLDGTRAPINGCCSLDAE

For the compound `CC(O)Cn1cnc2c1c(=O)n(C)c(=O)n2C` (centres undefined) [PROXYPHYLLINE], the Ki in test [1] came out at 500 µM; in test [2] it was 600 µM; in test [3] it was 600 µM.

Take `C[C@H](O)Cn1cnc2c1c(=O)n(C)c(=O)n2C` [(S)-PROXYPHYLLINE]: the Ki is 400 µM in test [1], 700 µM in test [2] and 600 µM in test [3].

For `C[C@@H](O)Cn1cnc2c1c(=O)n(C)c(=O)n2C` [(R)-PROXYPHYLLINE], the inhibition constant (Ki) in test [1] was 500 µM; in test [2], 600 µM; in test [3], 600 µM.
